For orientation: IC50 means the midpoint of a concentration-inhibition curve. For orientation: inhibition means how much of the control response was suppressed. Broadly, the inhibition in vivo is the change of the read-out against control, counted positive when it falls.

We go through eleven compounds from ChEMBL document CHEMBL3588747, “Virtual High-Throughput Screening To Identify Novel Activin Antagonists” (J Med Chem, 2015).

Activity calls are given as the source filed them. The calls are words filed in the database; no cut-off is given here.

In data set [1] the test system is HepG2. As to the kind of experiment: […] in human HepG2 cells assessed as cell viability after 96 hrs by MTT assay. In kind it is functional, cell-based. Conditions: HepG2, 96 h. A digest of the protocol: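 HepG2 cells (5 × 10^4/well) treated with 1 nM activin A alone (DMSO solvent control) or with compound 1.6–200 µM or Fst288 0.5–8 nM, 96 h at 37 °C in DMEM with 0.2% FBS, pyruvate, glutamine. MTT added 0.5–1 h for viability as reversal of activin-induced apoptosis; IC50 from sigmoidal variable-slope fit; means ± SD.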
(Formazan colour is commonly taken as a measure of viable cells.)

Data set [2] can be described thus: Solubility of the compound in cell growth medium up to 200 uM after 24 hrs by upright light microscopy. In kind it is physicochemical. In outline: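 Compound from 50 mM DMSO stock diluted to 200 µM final in DMEM-F12 with 5% FBS, 1% penicillin/streptomycin, […] D-glucose, held 24 h; precipitate checked visually under upright light microscope.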
Data set [3] deals with T1, Inhibin beta A chain (Mus musculus, UniProt Q04998).
T1 sequence (Q04998 whole entry): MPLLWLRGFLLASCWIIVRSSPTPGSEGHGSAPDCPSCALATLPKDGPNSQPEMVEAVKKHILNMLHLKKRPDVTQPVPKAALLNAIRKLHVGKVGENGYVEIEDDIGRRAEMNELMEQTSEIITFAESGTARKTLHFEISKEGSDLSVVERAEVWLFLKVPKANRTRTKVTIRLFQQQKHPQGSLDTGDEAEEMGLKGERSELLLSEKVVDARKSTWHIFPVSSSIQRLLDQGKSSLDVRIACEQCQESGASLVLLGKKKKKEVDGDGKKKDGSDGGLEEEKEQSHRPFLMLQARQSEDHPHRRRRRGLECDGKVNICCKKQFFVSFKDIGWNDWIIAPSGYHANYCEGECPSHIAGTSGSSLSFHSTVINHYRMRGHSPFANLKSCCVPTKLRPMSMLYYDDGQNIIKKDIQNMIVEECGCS
In words: Antagonist activity at activin A in mouse LbetaT2 cells transfected with -338 promoter region of FSHbeta gene conjugated to luciferase reporter assessed as inhibition of FSHbeta promoter activation by luciferase assay. In kind it is cell-based. In outline: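 −338FSHβ-Luc stably transfected LβT2 cells, 5 × 10^4 cells/well, plated 24 h, then given activin A (0.2 nM) with compound at 0.4–100 µM (in DMSO) or Fst288 0.05–4 nM as control, 6 h at 37 °C in serum-free, phenol red-free DMEM-F12. Cells lysed, luciferase activity read; IC50 from sigmoidal variable-slope fit; means ± SD.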

The nature of data set [4]: Cytotoxicity against mouse LbetaT2 cells assessed as reduction in cell viability at 100 uM after 24 hrs by MTT assay. In kind it is functional. A digest of the protocol: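 LβT2 gonadotrope cells seeded 5 × 10^4/well, grown 24 h in DMEM-F12 with 5% FBS and […] D-glucose, then exposed to compound at 10 or 100 µM in growth medium for 24 h. MTT added for a further 2–3 h; absorbance at 490 nm as viability.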

For data set [5], the target named is T2, Inhibin beta A chain (Mus musculus) (UniProt Q04998).
T2 sequence (whole entry): T1 sequence (Q04998 whole entry)
As to the kind of experiment: Inhibition of activin A stimulated 4 day old CD1 mouse ovarian cell proliferation at 200 uM for 4 days by BrdU assay. In outline: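 Ovaries from 4-day-old CD1 mice cultured on membrane inserts in DMEM/F12 with 0.03% BSA with 1 nM activin A plus compound at 200 µM (DMSO control; Fst288 4 nM or inhibin A 8 nM references) for 4 days, then 10 µM BrdU for 24 h. Genomic DNA (150 ng) denatured, dot-blotted, probed with anti-BrdU, ECL, densitometry; three independent experiments; ANOVA/Tukey.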
A general note: Uptake of a labelled nucleoside into DNA is a usual measure of proliferation.

Data set [6] relates to Mus musculus. As to the kind of experiment: Inhibition of activin - stimulated serum FSH level in ovariectomized CD1 mouse at 15 mg/kg, sc by ELISA (reference value: 100%). It counts as functional, organism-based. In outline: (§1)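 Ovariectomized 12-week-old CD1 mice dosed subcutaneously twice daily for 2 days (4 doses); vehicle TBS or DMSO; Fst288 200 µg/kg for 3 doses as reference. Serum then collected, stored −20 °C, FSH measured by ELISA (sensitivity 0.35 mIU/mL, read 450 nm); vehicle mean set to 100%. 5–7 mice per group, 10 controls; one-way ANOVA with Tukey.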
In general terms: In an ELISA, binding on a coated surface is turned into a signal by an enzyme label.

The test system of data set [7] is Mus musculus. As to the kind of experiment: Inhibition of activin - stimulated serum FSH level in ovariectomized CD1 mouse at 30 mg/kg, sc by ELISA (reference value: 100%). It counts as functional. In outline: as §1
The test system of data set [8] is Mus musculus. As to the kind of experiment: Inhibition of activin - stimulated serum FSH level in ovariectomized CD1 mouse at 60 mg/kg, sc by ELISA (reference value: 100%). It counts as functional. In outline:
as §1

The target of data set [9] is T3, Inhibin beta A chain (Homo sapiens) (UniProt P08476).
T3 sequence (whole entry): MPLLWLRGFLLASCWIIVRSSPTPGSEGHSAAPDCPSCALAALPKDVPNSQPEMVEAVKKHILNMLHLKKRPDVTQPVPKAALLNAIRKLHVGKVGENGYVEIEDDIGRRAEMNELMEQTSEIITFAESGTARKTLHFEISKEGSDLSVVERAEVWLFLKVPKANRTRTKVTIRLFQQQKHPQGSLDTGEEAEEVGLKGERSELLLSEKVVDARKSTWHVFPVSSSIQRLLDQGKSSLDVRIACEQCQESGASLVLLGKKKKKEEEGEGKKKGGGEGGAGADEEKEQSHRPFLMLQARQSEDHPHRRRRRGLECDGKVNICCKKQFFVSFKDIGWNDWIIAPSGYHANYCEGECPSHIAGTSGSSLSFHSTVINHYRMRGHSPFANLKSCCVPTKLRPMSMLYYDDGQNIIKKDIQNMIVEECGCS
As to the kind of experiment: Inhibition of interaction of activin A (unknown origin)/ActRIIA-ECD complex with ALK4-ECD-Fc after 120 secs by competitive binding/ Blitz binding assay. In outline: (§2)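 ALK4-ECD-Fc (50 ng/mL) captured on a protein A biosensor for 120 s, then dipped into activin A/ActRIIA-ECD premixed 1:2 molar, 1.6 µM final in PBS, with solvent or compound at 0.4, 1.6, 6.25 or 25 µM; 120 s association, 120 s dissociation in PBS; wavelength shift monitored by Blitz.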

Data set [10] relates to Mus musculus. As to the kind of experiment: Toxicity in ovariectomized CD1 mouse assessed as liver and kidney histopathology at 60 mg/kg, sc twice daily for 2 days. Conditions: in vivo, 48 h. In kind it is organism-based. In outline: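 Ovariectomized CD1 mice given vehicle or 60 mg/kg subcutaneously, 4 doses over 2 days; kidney and liver fixed in Modified Davidson's fixative 5 days at 4 °C, paraffin-embedded, H&E stained for histopathology.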

Data set [11] deals with T3, Inhibin beta A chain (Homo sapiens). As to the kind of experiment: Inhibition of interaction of activin A (unknown origin) with ActRIIA-ECD complex at 25 uM after 120 secs by competitive binding/ Blitz binding assay. In outline:
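Protein A biosensor (Blitz, dip-and-read) loaded with ActRIIA-ECD-Fc; activin A at 1.6 µM final, with solvent or compound at 25 µM, 120 s association and 120 s dissociation in PBS; real-time wavelength shift recorded.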

For data set [12], the target named is Growth/differentiation factor 8 (Homo sapiens) (UniProt O14793). As to the kind of experiment: Inhibition of interaction of myostatin (unknown origin)/ActRIIA-ECD complex with ALK4-ECD-Fc at 25 uM after 120 secs by competitive binding/ Blitz binding assay. In outline:
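Blitz biolayer assay: ALK4-ECD-Fc (50 ng/mL) captured on protein A biosensor 120 s, exposed to myostatin/ActRIIA-ECD premixed 1:2 molar at 1.6 µM final in PBS with solvent or compound at 25 µM; 120 s association, 120 s dissociation; real-time wavelength shift.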

The target in data set [13] is T4, Growth/differentiation factor 8 (Mus musculus, UniProt O08689).
T4 sequence (O08689 whole entry): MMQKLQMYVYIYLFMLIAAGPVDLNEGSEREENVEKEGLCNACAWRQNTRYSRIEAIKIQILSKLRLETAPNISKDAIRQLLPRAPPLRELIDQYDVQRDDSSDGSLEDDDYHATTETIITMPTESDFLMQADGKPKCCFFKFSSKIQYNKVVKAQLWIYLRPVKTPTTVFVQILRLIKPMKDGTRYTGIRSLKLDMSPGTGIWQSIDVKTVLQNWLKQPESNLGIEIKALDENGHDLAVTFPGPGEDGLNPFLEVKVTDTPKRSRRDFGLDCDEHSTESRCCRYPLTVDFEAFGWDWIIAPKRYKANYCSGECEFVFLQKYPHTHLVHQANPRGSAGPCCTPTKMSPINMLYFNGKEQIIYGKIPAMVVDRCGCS
In words: Antagonist activity at myostatin in mouse LbetaT2 cells transfected with -338 promoter region of FSHbeta gene conjugated to luciferase reporter assessed as inhibition of FSHbeta promoter activation by luciferase assay. It counts as cell-based. A digest of the protocol:
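Stable −338FSHβ-Luc LβT2 cells were plated at 5 × 10^4/well. They were stimulated with myostatin (0.2 nM) plus DMSO solvent control, or with compound at 0.8–100 µM, for 6 h at 37 °C in serum-free, phenol red-free DMEM-F12. Cells were lysed for luciferase readout. Runs were in triplicate across three experiments, and IC50 came from a sigmoidal variable-slope fit, reported as mean ± SD.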

Data set [14] deals with T3, Inhibin beta A chain (Homo sapiens). In words: Inhibition of interaction of activin A (unknown origin)/ActRIIA-ECD complex with ALK4-ECD-Fc at 25 uM after 120 secs by competitive binding/ Blitz binding assay. A digest of the protocol: as §2
Data set [15] relates to Mus musculus. As to the kind of experiment: Toxicity in ovariectomized CD1 mouse assessed as change in behavior at 60 mg/kg, sc twice daily for 2 days. In kind it is organism-based. Conditions: in vivo, 48 h. A digest of the protocol: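 Ovariectomized 12-week-old CD1 mice given subcutaneous compound twice daily for 2 days (4 doses); behaviour observed after injection.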

For `COc1ccc(OC[C@@H](O)CN2CCC(O)CC2)c(CNCCc2cccnc2)c1`, the IC50 was found to be 47.3 µM in data set [1] and 4.18 µM in [3]. In data set [2], the solubility entry is listed as “soluble”. The inhibition at 100 µM in data set [4] is below 20%.
Turning to `O=C(N[C@H](Cc1ccc2c(c1)OCO2)C(=O)N[C@@H](Cc1c[nH]c2ccccc12)C(=O)O)c1ccccc1`, in data set [2], the solubility result was “soluble”. The IC50 in data set [3] is above 100 µM. Moreover, the inhibition at 100 µM in [4] was below 20%.
For `CCCn1ncc(CN2CCN(CCCc3ccccc3)[C@@H](CCO)C2)c1C`, in data set [2], the solubility result is given as “soluble”. For the same compound, in data set [3], the IC50 was above 100 µM. In addition, the inhibition at 100 µM in data set [4] was below 20%.
As for `CC(C)(O)C#Cc1ccc(CN2CCC[C@@H](CCC(=O)N3CCOCC3)C2)s1`, the IC50 in [1] stood at 23.2 µM; in [3], 4.42 µM. In addition, the solubility result in data set [2] was “soluble”. The inhibition at 100 µM in [4] is below 20%. The inhibition entry in data set [5] is “Active”.
As to `Cc1n[nH]c(O)c1C(c1ccc(-c2ccccc2C(=O)O)o1)c1c(C)n[nH]c1O`, in data set [2], the solubility result was “soluble”. Moreover, in data set [3], the IC50 was above 100 µM. Besides, the inhibition at 100 µM in data set [4] was below 20%.
For `COc1cccc(CO[C@H]2CN(CCc3ccccc3)C(=O)CN(C(=O)[C@@H]3CNC(=O)C3)C2)c1`, in data set [2], the solubility entry is recorded as “soluble”. In addition, the IC50 in [3] was above 100 µM. In [4], the inhibition at 100 µM is below 20%.
With `O=C(NCc1ccccc1)c1nn(CCO)c2c1CN(C1CCCC1)CC2`, the solubility entry in data set [2] was “soluble”. In addition, the IC50 in [3] is above 100 µM. The inhibition at 100 µM in [4] was below 20%.
Turning to `O=C(NCc1cccc(F)c1)[C@@H]1CCC(=O)N(CCCN2CCCC2=O)C1`, in [2], the solubility result is given as “soluble”. Moreover, the IC50 in [3] was above 100 µM. Further, the inhibition at 100 µM in [4] is below 20%.
Turning to `Cn1cc(CN2C[C@H](OCc3cccnc3)CN(Cc3ccc(C#CC(C)(C)O)cc3)CC2=O)cn1`, the IC50 in data set [1] is 43.9 µM; in data set [3] it was 4.25 µM. The solubility result in data set [2] is reported as “soluble”. For the same compound, the inhibition at 100 µM in [4] is below 20%.
The matching figures for `O=C1CC[C@](CCC(=O)N2CCC([C@@H](O)c3cccnc3)CC2)(Cc2cccc3ccccc23)N1`: above 200 µM, 23.6 µM, “soluble” and below 20%.
As to `CCn1c(-c2cccnc2)nc2cc(NC(=O)COC)cc(C(=O)NCc3ccccc3)c21`, the result in data set [6], in data set [11] and in data set [12] was inactive. This compound also displayed an inhibition in vivo at 30 mg/kg in [7] of 70%. In data set [8], this compound displayed an inhibition in vivo at 60 mg/kg of 70%. Moreover, in data set [9], the inhibition entry was “Dose-dependent effect”. Moreover, the IC50 in data set [1] is 12.1 µM; in [3], 3.67 µM; in data set [13], 47.9 µM. The Activity entry in data set [10] and in data set [15] was “Non-toxic” each time. Further, in data set [2], the solubility result is “soluble”. The result in data set [14] was Active. Further, the inhibition at 100 µM in data set [4] was below 20%. Besides, the inhibition entry in [5] is “Active”.
